Key:
Staphylococcus aureus [1] = assay: Antibacterial activity against Staphylococcus aureus-M after 24 hrs by microdilution method; format: functional
Procedure, shortened: (§1)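 Broth microdilution in Mueller–Hinton medium run on an automated liquid handler. Compounds dissolved in DMF (5 mg/ml stock) and tested in medium from 64 to 0.125 µg/ml. Plates incubated 24 h at 37 °C, then growth read as absorbance at 600 nm. MIC taken as the concentration giving 90% growth inhibition.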

Staphylococcus aureus [2] = assay: Antibacterial activity against Staphylococcus aureus-cMLS after 24 hrs by microdilution method; format: functional; procedure, shortened: as §1
Streptococcus pneumoniae [3] = assay: Antibacterial activity against Streptococcus pneumoniae after 24 hrs by microdilution method; format: functional; procedure, shortened: as §1
Streptococcus pneumoniae [4] = assay: Antibacterial activity against Streptococcus pneumoniae-M after 24 hrs by microdilution method; format: functional; procedure, shortened: as §1
Streptococcus pyogenes [5] = assay: Antibacterial activity against Streptococcus pyogenes after 24 hrs by microdilution method; format: functional; procedure, shortened: as §1
Streptococcus pyogenes [6] = assay: Antibacterial activity against Streptococcus pyogenes-M after 24 hrs by microdilution method; format: functional; procedure, shortened: as §1
Haemophilus influenzae = assay: Antibacterial activity against Haemophilus influenzae after 24 hrs by microdilution method; format: functional; procedure, shortened: as §1
Saccharomyces cerevisiae = assay: Toxicity against Saccharomyces cerevisiae; format: organism-based; details: in vivo
Procedure, shortened: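 Yeast used as a surrogate for eukaryotic cell toxicity. Microdilution in Mueller–Hinton medium with compound from a DMF stock (5 mg/ml), final range 64 to 0.125 µg/ml. Incubated 24 h at 37 °C, with optical density read at 600 nm. MIC defined as the concentration inhibiting growth by 90%.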

CC[C@H]1OC(=O)[C@H](C)[C@@H](O)[C@H](C)[C@@H](O[C@@H]2O[C@H](C)C[C@H](N(C)C)[C@H]2O)[C@](C)(OC)C[C@@H](C)CN(C(=O)Nc2ccc(Cl)cc2Cl)[C@H](C)[C@@H](O)[C@]1(C)O
MIC (Staphylococcus aureus [1]): > 64 µg/mL
MIC (Staphylococcus aureus [2]): > 64 µg/mL
MIC (Streptococcus pneumoniae [3]): > 64 µg/mL
MIC (Streptococcus pneumoniae [4]): > 64 µg/mL
MIC (Streptococcus pyogenes [5]): > 64 µg/mL
MIC (Streptococcus pyogenes [6]): > 64 µg/mL
MIC (Haemophilus influenzae): > 64 µg/mL
Activity (Saccharomyces cerevisiae): Non-toxic
